Test results as given in ChEMBL document CHEMBL5724801, “EUbOPEN Chemogenomics Library - Multiplex” (2024).
Several values for one entry are separate records, joined by “and”; a condition that tells them apart may be missing. Equal values may be shown once.

Tests used:
Format in all cases: toxicity, cell-based
HEK-293T = test: Multiplex assay against HEK293T; settings: human
Summary of the method: (§1)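 Imaging took place on a CQ1 microscope at 37°C and 5% CO2 once compound had been added to live cells stained at seeding with Hoechst33342, BioTracker Green Microtubule Cytoskeleton Dye, MitoTracker Red and Annexin V Alexa Fluor 680. CellPathfinder machine-learning gating classed cells as Hoechst high-intensity objects or normal cells, classed normal cells as having healthy, pyknosed or fragmented nuclei, and classed pyknosed cells as mitotic or apoptotic. Tubulin, mitochondrial-mass and membrane-permeability phenotypes are per cents of the healthy-nucleus cells.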

Fibroblast = test: Multiplex assay against human fibroblast; summary of the method: as §1
U2OS = test: Multiplex assay against U2OS; settings: human; summary of the method: as §1
[1] = 12 h, 1 µM, compound concentration 1 uM
[2] = 12 h, 10 µM, compound concentration 10 uM
[3] = 24 h, 1 µM, compound concentration 1 uM
[4] = 24 h, 10 µM, compound concentration 10 uM
[5] = 48 h, 1 µM, compound concentration 1 uM
[6] = 48 h, 10 µM, compound concentration 10 uM

## CC(C)Oc1ccc(F)c(-c2cnc(N)c(C(=O)Nc3cnccc3N3CCC[C@@H](C(=O)O)C3)n2)c1
HEK-293T; [1]
  Population Apoptotic (%): 7.53% and 11.02%
  Population Fragmented Nuclei (%): 1.12% and 6.54%
  Population Hoechst High Intensity Objects (%): 0.28% and 0%
  Population Membrane Permeable-Phenotype (%): 0% and 4%
  Population Mitochondria Different-Phenotype (%): 34.13% and 12%
  Population Mitotic Cells (%): 92.47% and 88.98%
  Population Normal (%): 99.72% and 100%
  Population Pyknosed Nuclei (%): 40.78% and 77.12%
  Total Cell Count: 359 and 153
HEK-293T; [2]
  Population Apoptotic (%): 24.14% and 33.33%
  Population Fragmented Nuclei (%): 7.04% and 7.45%
  Population Hoechst High Intensity Objects (%): 1.97% and 0%
  Population Membrane Permeable-Phenotype (%): 4.08% and 0%
  Population Mitochondria Different-Phenotype (%): 31.63% and 17.39%
  Population Mitotic Cells (%): 75.86% and 66.67%
  Population Normal (%): 98.03% and 100%
  Population Pyknosed Nuclei (%): 43.72% and 78.26%
  Population Tubulin-Different-Phenotype (%): 70.41% and 47.83%
  Total Cell Count: 203 and 161
HEK-293T; [3]
  Population Apoptotic (%): 17% and 27.27%
  Population Fragmented Nuclei (%): 0.79% and 9.15%
  Population Hoechst High Intensity Objects (%): 0%
  Population Membrane Permeable-Phenotype (%): 1.73% and 0%
  Population Mitochondria Different-Phenotype (%): 12.59% and 10%
  Population Mitotic Cells (%): 83% and 72.73%
  Population Normal (%): 100%
  Population Tubulin-Different-Phenotype (%): 24.69% and 10%
HEK-293T; [4]
  Population Apoptotic (%): 20.45% and 46.61%
  Population Fragmented Nuclei (%): 3.49% and 7.1%
  Population Healthy Nuclei (%): 62.4% and 28.42%
  Population Hoechst High Intensity Objects (%): 0.77% and 0%
  Population Membrane Permeable-Phenotype (%): 1.86% and 0%
  Population Mitochondria Different-Phenotype (%): 33.54% and 11.54%
  Population Mitotic Cells (%): 79.55% and 53.39%
  Population Normal (%): 99.23% and 100%
  Population Pyknosed Nuclei (%): 34.11% and 64.48%
  Total Cell Count: 260 and 183
HEK-293T; [5]
  Population Apoptotic (%): 8.84% and 23.26%
  Population Fragmented Nuclei (%): 3.08% and 2.66%
  Population Healthy Nuclei (%): 77.03% and 51.6%
  Population Hoechst High Intensity Objects (%): 0.22% and 0%
  Population Membrane Permeable-Phenotype (%): 3.42% and 2.06%
  Population Mitochondria Different-Phenotype (%): 29.39% and 26.8%
  Population Mitotic Cells (%): 91.16% and 76.74%
  Population Normal (%): 99.78% and 100%
  Population Pyknosed Nuclei (%): 19.89% and 45.74%
HEK-293T; [6]
  Population Apoptotic (%): 31.37% and 50.7%
  Population Fragmented Nuclei (%): 10.59% and 8.51%
  Population Healthy Nuclei (%): 74.41% and 53.72%
  Population Hoechst High Intensity Objects (%): 0.29% and 0.53%
  Population Membrane Permeable-Phenotype (%): 7.11% and 0.99%
  Population Mitochondria Different-Phenotype (%): 69.96% and 27.72%
  Population Mitotic Cells (%): 68.63% and 49.3%
  Population Normal (%): 99.71% and 99.47%
  Population Pyknosed Nuclei (%): 15% and 37.77%
  Population Tubulin-Different-Phenotype (%): 27.67% and 73.27%
  Total Cell Count: 341 and 189
Fibroblast; [1]
  Population Apoptotic (%): 23.53% and 20.59%
  Population Fragmented Nuclei (%): 23.08% and 16.74%
  Population Healthy Nuclei (%): 53.85% and 68.67%
  Population Hoechst High Intensity Objects (%): 0%
  Population Membrane Permeable-Phenotype (%): 1.68% and 3.12%
  Population Mitochondria Different-Phenotype (%): 7.56% and 5.62%
  Population Mitotic Cells (%): 76.47% and 79.41%
  Population Normal (%): 100%
  Population Pyknosed Nuclei (%): 23.08% and 14.59%
  Population Tubulin-Different-Phenotype (%): 15.97% and 18.12%
  Total Cell Count: 221 and 233
Fibroblast; [2]
  Population Apoptotic (%): 16.67% and 33.33%
  Population Fragmented Nuclei (%): 29.81% and 29.75%
  Population Healthy Nuclei (%): 60.87% and 65.82%
  Population Hoechst High Intensity Objects (%): 0%
  Population Membrane Permeable-Phenotype (%): 16.33% and 15.38%
  Population Mitochondria Different-Phenotype (%): 5.61% and 3.53%
  Population Mitotic Cells (%): 83.33% and 66.67%
  Population Normal (%): 100%
  Population Pyknosed Nuclei (%): 9.32% and 4.43%
  Population Tubulin-Different-Phenotype (%): 45.92% and 79.17%
  Total Cell Count: 322 and 474
Fibroblast; [3]
  Population Fragmented Nuclei (%): 24.16% and 21.57%
  Population Healthy Nuclei (%): 52.79% and 67.45%
  Population Hoechst High Intensity Objects (%): 0%
  Population Membrane Permeable-Phenotype (%): 4.23% and 3.49%
  Population Mitochondria Different-Phenotype (%): 2.11% and 4.65%
  Population Mitotic Cells (%): 93.55% and 71.43%
  Population Normal (%): 100%
  Population Pyknosed Nuclei (%): 23.05% and 10.98%
  Population Tubulin-Different-Phenotype (%): 14.79% and 23.26%
  Total Cell Count: 269 and 255
Fibroblast; [4]
  Population Apoptotic (%): 11.11% and 17.65%
  Population Fragmented Nuclei (%): 39.53% and 37.88%
  Population Healthy Nuclei (%): 53.49% and 59.43%
  Population Hoechst High Intensity Objects (%): 0%
  Population Membrane Permeable-Phenotype (%): 13.04% and 18.13%
  Population Mitochondria Different-Phenotype (%): 11.11% and 4.27%
  Population Mitotic Cells (%): 88.89% and 82.35%
  Population Normal (%): 100%
  Population Pyknosed Nuclei (%): 6.98% and 2.69%
  Population Tubulin-Different-Phenotype (%): 58.94% and 76%
  Total Cell Count: 387 and 631
Fibroblast; [5]
  Population Apoptotic (%): 11.96% and 8.33%
  Population Fragmented Nuclei (%): 17.32% and 18.8%
  Population Healthy Nuclei (%): 61.43% and 70.94%
  Population Hoechst High Intensity Objects (%): 0%
  Population Membrane Permeable-Phenotype (%): 1.88% and 3.61%
  Population Mitochondria Different-Phenotype (%): 6.39% and 2.41%
  Population Mitotic Cells (%): 88.04% and 91.67%
  Population Normal (%): 100%
  Population Pyknosed Nuclei (%): 21.25% and 10.26%
  Population Tubulin-Different-Phenotype (%): 24.06% and 42.97%
  Total Cell Count: 433 and 351
Fibroblast; [6]
  Population Apoptotic (%): 25% and 75%
  Population Fragmented Nuclei (%): 43.91% and 38.05%
  Population Healthy Nuclei (%): 54.09% and 60.35%
  Population Hoechst High Intensity Objects (%): 0%
  Population Membrane Permeable-Phenotype (%): 15.74% and 24.56%
  Population Mitochondria Different-Phenotype (%): 9.88% and 3.1%
  Population Mitotic Cells (%): 75% and 25%
  Population Normal (%): 100%
  Population Pyknosed Nuclei (%): 2% and 1.6%
  Population Tubulin-Different-Phenotype (%): 61.73% and 91.37%
  Total Cell Count: 599 and 749
U2OS; [1]
  Population Apoptotic (%): 45.71% and 37.5%
  Population Fragmented Nuclei (%): 1.25% and 5.73%
  Population Healthy Nuclei (%): 90.02% and 84.08%
  Population Hoechst High Intensity Objects (%): 0%
  Population Membrane Permeable-Phenotype (%): 0.28% and 7.58%
  Population Mitochondria Different-Phenotype (%): 0% and 6.82%
  Population Mitotic Cells (%): 54.29% and 62.5%
  Population Normal (%): 100%
  Population Pyknosed Nuclei (%): 8.73% and 10.19%
  Population Tubulin-Different-Phenotype (%): 0.28% and 0%
  Total Cell Count: 401 and 157
U2OS; [2]
  Population Apoptotic (%): 73.33% and 43.75%
  Population Fragmented Nuclei (%): 9.57% and 11.05%
  Population Healthy Nuclei (%): 83.25% and 79.65%
  Population Hoechst High Intensity Objects (%): 0%
  Population Membrane Permeable-Phenotype (%): 8.33% and 15.33%
  Population Mitotic Cells (%): 26.67% and 56.25%
  Population Normal (%): 100%
  Population Pyknosed Nuclei (%): 7.18% and 9.3%
  Population Tubulin-Different-Phenotype (%): 4.02% and 3.65%
  Total Cell Count: 418 and 172
U2OS; [3]
  Population Apoptotic (%): 38.6% and 34.38%
  Population Fragmented Nuclei (%): 1.54% and 3.88%
  Population Healthy Nuclei (%): 87.45% and 80.58%
  Population Hoechst High Intensity Objects (%): 0%
  Population Membrane Permeable-Phenotype (%): 0.66% and 4.22%
  Population Mitochondria Different-Phenotype (%): 0% and 3.61%
  Population Mitotic Cells (%): 61.4% and 65.62%
  Population Normal (%): 100%
  Population Pyknosed Nuclei (%): 11% and 15.53%
  Population Tubulin-Different-Phenotype (%): 1.1% and 0%
  Total Cell Count: 518 and 206
U2OS; [4]
  Population Apoptotic (%): 49.3% and 65.52%
  Population Fragmented Nuclei (%): 11.73% and 11.05%
  Population Healthy Nuclei (%): 74.16% and 73.68%
  Population Hoechst High Intensity Objects (%): 0%
  Population Mitotic Cells (%): 50.7% and 34.48%
  Population Normal (%): 100%
  Population Pyknosed Nuclei (%): 14.12% and 15.26%
  Population Tubulin-Different-Phenotype (%): 6.97% and 2.14%
  Total Cell Count: 503 and 190
U2OS; [5]
  Population Apoptotic (%): 39.13% and 30.56%
  Population Fragmented Nuclei (%): 2.98% and 4.32%
  Population Healthy Nuclei (%): 86.85% and 84.57%
  Population Hoechst High Intensity Objects (%): 0% and 0.31%
  Population Membrane Permeable-Phenotype (%): 2.04% and 2.92%
  Population Mitochondria Different-Phenotype (%): 0% and 2.55%
  Population Mitotic Cells (%): 60.87% and 69.44%
  Population Normal (%): 100% and 99.69%
  Population Pyknosed Nuclei (%): 10.17% and 11.11%
  Population Tubulin-Different-Phenotype (%): 1.65% and 1.82%
  Total Cell Count: 905 and 325
U2OS; [6]
  Population Apoptotic (%): 62.73% and 80.56%
  Population Fragmented Nuclei (%): 8.71% and 11.34%
  Population Healthy Nuclei (%): 63.24% and 58.4%
  Population Hoechst High Intensity Objects (%): 0%
  Population Membrane Permeable-Phenotype (%): 2.48% and 6.47%
  Population Mitotic Cells (%): 37.27% and 19.44%
  Population Normal (%): 100%
  Population Pyknosed Nuclei (%): 28.05% and 30.25%
  Population Tubulin-Different-Phenotype (%): 16.25% and 8.63%
  Total Cell Count: 574 and 238
